# Experimental data published in ChEMBL document CHEMBL5038583, “Highly Potent and Selective Butyrylcholinesterase Inhibitors for Cognitive Improvement and Neuroprotection” (J Med Chem, 2021).
# The source made the active and inactive calls. No cut-off for these calls is given here.
# Assays:
# SH-SY5Y [1] = test: Cytotoxicity against human SH-SY5Y cells assessed as survival rate at 2.5 uM incubated for 24 hrs by MTT assay; type: functional
# Method in brief: (§1)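 Cells seeded at 1 × 10⁴/well in DMEM with 10% FBS and left overnight, then given compound (DMSO stock diluted in DMEM) for 24 h at 37 °C. MTT added for 4 h, formazan dissolved in DMSO, absorbance read at 492 nm. Viability taken as OD treated/OD DMEM × 100%; IC50 from three independent experiments, mean SD.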
# BV-2 [2] = test: Cytotoxicity against mouse BV-2 cells assessed as survival rate at 100 uM incubated for 24 hrs by MTT assay; type: functional; method in brief: as §1
# Cholinesterase [3] = molecular target: Cholinesterase (Equus caballus, UniProt P81908); test: Inhibition of equine serum BChE using butyrylthiocholine iodide as substrate preincubated for 5 mins followed by substrate addition and measured after 2 mins by DTNB-reagent based Ellman's method
# Chain of Cholinesterase (Equus caballus, UniProt P81908) (P81908 whole entry): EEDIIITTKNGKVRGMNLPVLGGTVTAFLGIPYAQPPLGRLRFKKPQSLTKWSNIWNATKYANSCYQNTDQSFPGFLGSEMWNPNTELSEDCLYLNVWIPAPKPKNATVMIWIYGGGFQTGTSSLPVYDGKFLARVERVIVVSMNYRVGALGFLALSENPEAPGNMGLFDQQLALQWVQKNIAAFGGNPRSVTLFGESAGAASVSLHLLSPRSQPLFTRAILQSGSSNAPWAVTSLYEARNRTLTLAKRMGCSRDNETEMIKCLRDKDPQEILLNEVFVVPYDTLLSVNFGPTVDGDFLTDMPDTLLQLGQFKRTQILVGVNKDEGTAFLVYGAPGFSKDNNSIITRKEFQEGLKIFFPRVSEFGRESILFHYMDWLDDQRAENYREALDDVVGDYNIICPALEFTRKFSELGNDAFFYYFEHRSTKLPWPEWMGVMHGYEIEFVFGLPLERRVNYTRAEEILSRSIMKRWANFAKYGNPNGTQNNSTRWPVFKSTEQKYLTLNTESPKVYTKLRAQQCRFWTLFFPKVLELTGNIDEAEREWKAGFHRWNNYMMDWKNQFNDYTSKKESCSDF
# HepG2 [4] = test: Cytotoxicity against human HepG2 cells assessed as reduction in cell viability incubated for 24 hrs by MTT assay; type: functional, cell-based; conditions: HepG2, 24 h; method in brief: as §1
# L02 = test: Cytotoxicity against human L02 cells assessed as survival rate at 100 uM incubated for 24 hrs by MTT assay; type: functional; method in brief: as §1
# Cholinesterase [5] = molecular target: Cholinesterase (Homo sapiens, UniProt P06276); test: Inhibition of human serum BChE using butyrylthiocholine iodide as substrate preincubated for 20 mins followed by substrate addition and measured after 2 mins by DTNB-reagent based Ellman's method
# Chain of Cholinesterase (Homo sapiens, UniProt P06276) (P06276 whole entry): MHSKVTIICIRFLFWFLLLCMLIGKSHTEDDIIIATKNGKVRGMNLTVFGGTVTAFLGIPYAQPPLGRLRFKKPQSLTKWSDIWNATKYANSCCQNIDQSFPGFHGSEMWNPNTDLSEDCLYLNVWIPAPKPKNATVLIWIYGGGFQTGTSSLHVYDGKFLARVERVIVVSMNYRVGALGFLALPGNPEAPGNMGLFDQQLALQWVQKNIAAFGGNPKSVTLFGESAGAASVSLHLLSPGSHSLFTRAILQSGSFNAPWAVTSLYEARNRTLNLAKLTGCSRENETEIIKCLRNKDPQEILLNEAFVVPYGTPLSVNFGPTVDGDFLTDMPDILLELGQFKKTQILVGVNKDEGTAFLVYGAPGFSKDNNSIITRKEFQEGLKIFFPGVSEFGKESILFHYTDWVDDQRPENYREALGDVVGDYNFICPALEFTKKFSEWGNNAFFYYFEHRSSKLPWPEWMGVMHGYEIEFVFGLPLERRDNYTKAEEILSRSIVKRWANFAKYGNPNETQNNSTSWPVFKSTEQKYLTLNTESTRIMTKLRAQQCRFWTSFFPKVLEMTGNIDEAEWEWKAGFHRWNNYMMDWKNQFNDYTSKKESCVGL
# Method in brief: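 hBChE at 0.015 units/mL with DTNB in phosphate buffer pH 8.0, preincubated 20 min at room temperature with at least six concentrations (10⁻⁴−10⁻⁹). Butyrylthiocholine iodide (0.075 M solution) added; A412 read after 2 min at 25 °C. IC50 from % activity vs log concentration; triplicates in at least three runs.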
# PC-12 [6] = test: Cytotoxicity against rat PC-12 cells assessed as survival rate at 2.5 uM incubated for 24 hrs by MTT assay; type: functional; method in brief: as §1
# SH-SY5Y [7] = test: Cytotoxicity against human SH-SY5Y cells assessed as reduction in cell viability incubated for 24 hrs by MTT assay; type: functional, cell-based; method in brief: as §1
# PC-12 [8] = test: Cytotoxicity against rat PC-12 cells assessed as reduction in cell viability incubated for 24 hrs by MTT assay; type: functional, cell-based; conditions: PC-12, 24 h; method in brief: as §1
# PC-12 [9] = test: Cytotoxicity against rat PC-12 cells assessed as survival rate at 10 uM incubated for 24 hrs by MTT assay; type: functional; method in brief: as §1
# SH-SY5Y [10] = test: Neuroprotective activity against glutamate-induced cytotoxicity in human SH-SY5Y cells at 10 uM pretreated for 2 hrs followed by glutamate stimulation and measured after 24 hrs by MTT assay; type: functional, cell-based; conditions: time 26.0 hrs
# Method in brief: (§2)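 SH-SY5Y cells seeded at 5000 per well and grown 24 h. Pretreated 2 h with compound (2.5 or 10 μM, diluted in DMEM from 10⁻¹ M DMSO stock), then H₂O₂ 200 μM, glutamate 20 mM or aggregated Aβ1-42 15 μM for 24 h. MTT added for 4 h, formazan dissolved in DMSO, absorbance read at 492 nm. Viability relative to untreated control; mean ± SEM, n = 3.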
# SH-SY5Y [11] = test: Neuroprotective activity against amyloid beta (1 to 42)-induced cytotoxicity in human SH-SY5Y cells at 10 uM pretreated for 2 hrs followed by amyloid beta (1 to 42) stimulation and measured after 24 hrs by MTT assay; type: functional, cell-based; conditions: time 26.0 hrs; method in brief: as §2
# [12] = Hepatotoxicity in ICR mouse assessed as change in alanine aminotransferase activity at 1 g/kg, ig administered daily for 14 days measured upto 36 hrs post-administration; type: toxicity; conditions: in vivo, po, 1000 mg/kg, 336 h, time 14 day
# Method in brief: (§3)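 Heparinized serum from ICR mice taken at 8, 22 and 36 h after oral compound or saline control; AST and ALT activities measured.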
# [13] = Metabolic stability in human liver microsomes assessed as half life at 1 uM measured upto 45 mins in presence of NADPH by LC/MS/MS analysis; type: ADME, Microsome
# Method in brief: (§4)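 Human liver microsomes 0.5 mg/mL, compound 1 μM final, NADPH 2 mM, at 37 °C. Reactions stopped at 0, 5, 15, 30 and 45 min with acetonitrile containing imipramine internal standard. LC/MS/MS quantitation relative to 0 min; initial rates used for t1/2 and intrinsic clearance; ketanserin as assay control. Mean of two independent experiments.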
# [14] = Acute toxicity in ICR mouse assessed as animal death at […]; conditions: in vivo, po, 1000 mg/kg, 336 h
# Mus musculus [15] = test: Anti-alzheimer activity in amyloid beta(1 to 42)-induced ICR mouse model of cognitive impairment assessed as enhanced alternation performance by measuring total number of arm entries at 15 mg/kg, ig administered at days 2 to 14 and measured on day 15 by Y-maze test; type: functional
# Method in brief: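 Oligomerized Aβ1-42 (10 μg per mouse, icv) given on day 1; saline icv for sham. Dosing 15 mg/kg ig on days 2−14 (donepezil as positive control), n = 8. Spontaneous alternation read on day 15 in a three-arm grey PVC Y maze, arms at 120°. Mean SD.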
# [16] = Hepatotoxicity in ICR mouse assessed as change in aspartate aminotransferase activity at 1 g/kg, ig administered daily for 14 days measured upto 36 hrs post-administration; type: toxicity; conditions: in vivo, po, 1000 mg/kg, 336 h, time 14 day; method in brief: as §3
# [17] = Toxicity in ICR mouse assessed as increase in body weight administered for 14 days and measured daily; conditions: in vivo, 15 mg/kg, 336 h
# [18] = Effective permeability of the compound in pH 7.4 PBS/EtOH (70:30) at 100 ug/ml incubated for 18 hrs by PAMPA-BBB assay; type: ADME; conditions: dose 100 µg/ml, read-out: Peff
# Method in brief: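 PAMPA-BBB with porcine brain lipid in dodecane (20 mg/mL) on PVDF filter. Donor holds compound at 100 μg/mL final (from 5 mg/mL DMSO stock) in PBS pH 7.4/EtOH 70:30; acceptor holds the same buffer. Incubated 18 h at 25 °C; donor and acceptor concentrations by UV at five wavelengths. Four wells, at least three runs, nine permeability standards; mean ± SD.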
# [19] = Metabolic stability in human liver microsomes assessed as intrinsic clearance at 1 uM measured upto 45 mins in presence of NADPH by LC/MS/MS analysis; type: ADME, Microsome; conditions: read-out: CLH; method in brief: as §4
# Mus musculus [20] = test: Antialzheimer activity in ICR mouse assessed as reduction in scopolamine-induced cognitive impairment at 30 mg/kg, ig administered for 10 consecutive days by Morris water maze test; type: functional, organism-based; conditions: time 10.0 day
# Method in brief: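 Male ICR mice (8−10 weeks, 18−20 g), n = 8 per group. Compound at 15 or 30 mg/kg intragastric in DMSO/saline (10:90), given 30 min before scopolamine 3 mg/kg i.p., for 10 consecutive days; tacrine 15 mg/kg as reference. Morris water maze: 5 days of training, probe trial on day 6 with platform removed. Escape latency and trajectory recorded; mean ± SD.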
# SH-SY5Y [21] = test: Cytotoxicity against human SH-SY5Y cells assessed as survival rate at 100 uM incubated for 24 hrs by MTT assay; type: functional; method in brief: as §1
# HepG2 [22] = test: Cytotoxicity against human HepG2 cells assessed as survival rate at 100 uM incubated for 24 hrs by MTT assay; type: functional; method in brief: as §1
# Mus musculus [23] = test: Anti-alzheimer activity in amyloid beta(1 to 42)-induced ICR mouse model of cognitive impairment assessed as simplification of trajectories at 15 mg/kg, ig administered at days 2 to 14 by Morris water maze test; type: functional, organism-based
# Method in brief: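 ICR mice, n = 8 per group. Aggregated Aβ1-42 (5 mM DMSO stock incubated 24 h at 37 °C in saline at 2 mg/mL) given 10 μg per mouse icv on day 1; saline icv for sham. Compound 15 mg/kg intragastric on days 2−14; donepezil reference. Morris water maze training days 9−13, probe trial day 14; tracks recorded; mean ± SD.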
# [24] = Acute toxicity in ICR mouse assessed as abnormal behaviour at 1 g/kg, ig administered […]; conditions: in vivo, po, 1000 mg/kg
# Method in brief: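 Single dose of 1 g/kg given intragastrically on day 1 to overnight-fasted mice (15−18 g), suspended in 5% DMSO, 40% PEG 400, 55% saline. Male and female groups (n = 9), with vehicle controls. Death, daily behaviour and body mass followed over the next 2 weeks.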
# Mus musculus [25] = test: Anti-alzheimer activity in amyloid beta(1 to 42)-induced ICR mouse model of cognitive impairment assessed as reduction in escape latency time at 15 mg/kg, ig administered at days 2 to 14 by Morris water maze test; type: functional
# Method in brief: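 Mouse model by icv oligomerized Aβ1-42 (10 μg/mouse, aggregated 24 h at 37 °C in saline) on day 1; 15 mg/kg ig on days 2−14, n = 8. Morris water maze training on days 9−13, probe trial day 14, escape latency and track recorded. Mean SD.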
# [26] = Hepatotoxicity in ICR mouse assessed as morphological changes in liver at 1 g/kg, ig administered daily for 14 days analysed after 22 hrs post-administration by hematoxylin and eosin staining based analysis; type: toxicity, tissue-based; conditions: in vivo, po, 1000 mg/kg, 336 h, time 14 day
# Method in brief: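 Liver from male mice taken 22 h after compound or vehicle; hematoxylin−eosin staining, viewed at ×100.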
# SH-SY5Y [27] = test: Neuroprotective activity against amyloid beta (1 to 42)-induced cytotoxicity in human SH-SY5Y cells at 2.5 uM pretreated for 2 hrs followed by amyloid beta (1 to 42) stimulation and measured after 24 hrs by MTT assay; type: functional, cell-based; conditions: time 26.0 hrs; method in brief: as §2
# SH-SY5Y [28] = test: Neuroprotective activity against H2O2-induced cytotoxicity in human SH-SY5Y cells pretreated for 2 hrs followed by H2O2 stimulation and measured after 24 hrs by MTT assay; type: functional, cell-based; conditions: dose 2.5-10 µM, time 26.0 hrs; method in brief: as §2
# BV-2 [29] = test: Anti-inflammatory activity against mouse BV-2 cells assessed as blocked of LPS-induced increased ROS production by measuring green fluorescence preincubated for 1 hr by DCFH-DA staining based fluorescence microscopy; type: functional, cell-based
# Method in brief: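 BV2 cells seeded at 1 × 10⁴ per well and grown 24 h at 37 °C. Compounds at various concentrations for 1 h, then LPS 2.5 μg/mL for 24 h. Washed in PBS, loaded with DCFH-DA 5 μM (final) for 30 min, washed three times. Intracellular ROS taken as green fluorescence intensity by inverted fluorescence microscopy, exposure fixed at 10.2 ms.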
compound,measurement,setting,value
Nc1nonc1-c1nc2ccccc2n1CC(=O)Nc1cccc2ccccc12,Activity,SH-SY5Y [1],40.84%
same,Activity,BV-2 [2],82.9%
same,IC50,Cholinesterase [3],0.044 µM
same,IC50,HepG2 [4],5.05 µM
same,Activity,L02,73.52%
same,IC50,Cholinesterase [5],0.022 µM
same,Activity,PC-12 [6],44.44%
Cc1ccc2cc(NC(=O)Cn3c(-c4nonc4N)nc4ccccc43)ccc2n1,IC50,SH-SY5Y [7],35.1 µM
same,Activity,BV-2 [2],59.79%
same,IC50,HepG2 [4],17.3 µM
same,Activity,L02,61.49%
same,IC50,PC-12 [8],91.5 µM
Nc1nonc1-c1nc2ccccc2n1CC(=O)Nc1cccc([N+](=O)[O-])c1,Activity,PC-12 [9],58.34%
same,Activity,BV-2 [2],94.23%
same,Activity,SH-SY5Y [10],Active
same,IC50,Cholinesterase [3],0.031 µM
same,Activity,SH-SY5Y [11],Active
same,Activity,[12],Non-Toxic
same,half-life at 1 µM,[13],47.5 min
same,Activity,[14],Non-Toxic
same,Activity,Mus musculus [15],68.67%
same,Activity,[16],Non-Toxic
same,Activity,[17],Toxic
same,Activity,L02,87.01%
same,"Papp at 18 h, 100 ug/ml",[18],12.4 ×10⁻⁶ cm/s
same,CLint scaled at 1 µM,[19],36.6 mL/min/kg
same,Activity,Mus musculus [20],Active
same,Activity,SH-SY5Y [21],82.67%
same,IC50,Cholinesterase [5],0.025 µM
same,Activity,HepG2 [22],75.46%
same,Activity,Mus musculus [23],Active
same,Activity,[24],Non-Toxic
same,Activity,Mus musculus [25],Active
same,Activity,[26],Non-Toxic
same,Activity,SH-SY5Y [27],Active
same,Activity,SH-SY5Y [28],Dose-Dependent Effect
same,Activity,BV-2 [29],Active
